The test system of one data set is SU-DHL-5. Kind of data set: Antiproliferative activity against human SU-DHL-5 cells assessed as cell viability at 10 uM by CellTiter-Glo luminescent cell viability assay (reference value: 100%). It counts as functional. Particulars: read-out: Activity.
The test system of data set [1] is MOLT-4. The data set is described as follows: Antiproliferative activity against human MOLT-4 cells assessed as cell viability at 20 uM by CellTiter-Glo luminescent cell viability assay (reference value: 100%). The format is functional. The conditions noted are these: read-out: Activity.
Data set [2] has as its target T1, Phosphatidylinositol 4,5-bisphosphate 3-kinase catalytic subunit delta isoform (Homo sapiens) (UniProt O00329).
T1 sequence (whole entry): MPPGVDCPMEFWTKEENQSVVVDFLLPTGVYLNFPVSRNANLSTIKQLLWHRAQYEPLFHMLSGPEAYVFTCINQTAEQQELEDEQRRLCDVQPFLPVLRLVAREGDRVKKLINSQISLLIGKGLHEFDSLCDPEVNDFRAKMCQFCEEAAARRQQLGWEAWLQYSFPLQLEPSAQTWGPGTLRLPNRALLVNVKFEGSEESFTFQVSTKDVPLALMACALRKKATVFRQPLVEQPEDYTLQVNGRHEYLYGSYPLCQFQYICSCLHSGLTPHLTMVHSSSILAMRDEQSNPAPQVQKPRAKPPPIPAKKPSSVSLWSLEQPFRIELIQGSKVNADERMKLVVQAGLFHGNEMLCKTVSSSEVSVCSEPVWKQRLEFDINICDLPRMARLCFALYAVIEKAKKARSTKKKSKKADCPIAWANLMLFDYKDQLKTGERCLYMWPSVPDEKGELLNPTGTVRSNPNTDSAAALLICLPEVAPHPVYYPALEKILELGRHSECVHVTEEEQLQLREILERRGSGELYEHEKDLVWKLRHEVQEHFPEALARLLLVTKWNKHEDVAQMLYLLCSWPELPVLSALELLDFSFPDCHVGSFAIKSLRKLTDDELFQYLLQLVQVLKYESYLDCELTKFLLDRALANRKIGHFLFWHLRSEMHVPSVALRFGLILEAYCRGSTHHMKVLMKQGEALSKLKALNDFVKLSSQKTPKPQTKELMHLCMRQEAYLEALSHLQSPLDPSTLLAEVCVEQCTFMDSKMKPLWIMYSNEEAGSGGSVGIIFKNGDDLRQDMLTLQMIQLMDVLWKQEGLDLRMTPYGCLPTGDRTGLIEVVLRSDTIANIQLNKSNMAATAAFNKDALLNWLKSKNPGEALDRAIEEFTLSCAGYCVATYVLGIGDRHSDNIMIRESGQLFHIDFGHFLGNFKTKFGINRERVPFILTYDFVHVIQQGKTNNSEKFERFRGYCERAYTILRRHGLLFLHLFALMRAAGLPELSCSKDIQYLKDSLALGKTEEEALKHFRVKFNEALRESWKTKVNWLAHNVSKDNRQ
The data set is described as follows: Inhibition of PI3Kdelta in human SU-DHL-5 cells assessed as inhibition of AKT phosphorylation at Ser473 residue at 1 to 5 uM measured after 3 hrs by western blot assay. The format is cell-based. Particulars: dose 1-5 µM. The essentials: (§1)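 Treatment lasted 3 h: SUDHL-5 at 1 μM, MOLT-4 at 5 μM. Cells washed twice in cold PBS and lysed. Proteins resolved on 10–12% SDS-PAGE and blotted to PVDF. Probed for p-AKT S473, p-AKT T308, p-S6 and p-4E-BP1, with β-actin as loading control.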

Data set [3] concerns the target T1, Phosphatidylinositol 4,5-bisphosphate 3-kinase catalytic subunit delta isoform (Homo sapiens). Kind of data set: Inhibition of PI3Kdelta in human MOLT-4 cells assessed as inhibition of AKT phosphorylation at Ser473 residue at 1 to 5 uM measured after 3 hrs by western blot assay. The format is cell-based. The conditions noted are these: dose 1-5 µM. The essentials: as §1

Data set [4] deals with SU-DHL10. The data set is described as follows: Induction of apoptosis in human SU-DHL-10 cells assessed as viable cells at 20 uM measured after 24 hrs by AnnexinV-FITC/PI staining based flowcytometry method (reference value: 90%). It counts as functional. Particulars: read-out: Activity. The essentials:
(§2)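 Cells exposed to 20 μM compound for 24 h, washed with cold PBS, and stained with Annexin V-FITC and propidium iodide for 15 min at room temperature. Viable, early apoptotic, late apoptotic and necrotic populations quantified by flow cytometry.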

For data set [5], the system named is SU-DHL10. Kind of data set: Induction of apoptosis in human SU-DHL-10 cells assessed as early apoptotic cells at 20 uM measured after 24 hrs by AnnexinV-FITC/PI staining based flowcytometry method (reference value: 6.32%). The format is functional. The method, boiled down: as §2
The test system of data set [6] is SU-DHL10. Kind of data set: Induction of apoptosis in human SU-DHL-10 cells assessed as late apoptotic cells at 20 uM measured after 24 hrs by AnnexinV-FITC/PI staining based flowcytometry method (reference value: 3.48%). The format is functional. The method, boiled down:
as §2

Data set [7] deals with SU-DHL10. The data set is described as follows: Induction of apoptosis in human SU-DHL-10 cells assessed as necrotic cells at 20 uM measured after 24 hrs by AnnexinV-FITC/PI staining based flowcytometry method (reference value: 0.2%). It counts as functional. The essentials: as §2
For data set [8], the system named is MOLT-4. The data set is described as follows: Induction of apoptosis in human MOLT-4 cells assessed as viable cells at 20 uM measured after 24 hrs by AnnexinV-FITC/PI staining based flowcytometry method (reference value: 95.3%). It counts as functional. Particulars: read-out: Activity. The essentials:
as §2

Data set [9] has as its system MOLT-4. Kind of data set: Induction of apoptosis in human MOLT-4 cells assessed as early apoptotic cells at 20 uM measured after 24 hrs by AnnexinV-FITC/PI staining based flowcytometry method (reference value: 2.04%). It counts as functional. The method, boiled down:
as §2

In data set [10] the test system is MOLT-4. The data set is described as follows: Induction of apoptosis in human MOLT-4 cells assessed as late apoptotic cells at 20 uM measured after 24 hrs by AnnexinV-FITC/PI staining based flowcytometry method (reference value: 2.17%). It counts as functional. The essentials:
as §2

Data set [11] relates to MOLT-4. Kind of data set: Induction of apoptosis in human MOLT-4 cells assessed as necrotic cells at 20 uM measured after 24 hrs by AnnexinV-FITC/PI staining based flowcytometry method (reference value: 0.51%). The format is functional. The essentials:
as §2

Data set [12] has as its system MOLT-4. The data set is described as follows: Antitumour activity against human MOLT-4 cells xenografted in Balb/c nude mouse assessed as inhibition of tumour growth at 10 mg/kg, po administered via gavage qd for 57 days. It counts as functional. Particulars: dose 10.0 mg/kg/day, time 57.0 day. The method, boiled down: (§3)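 MOLT-4 cells (2×10^6 in 0.1 mL D-PBS) implanted subcutaneously on the back of BALB/c-nude mice. Once tumours grew, mice were dosed daily by oral gavage at 10 mg/kg for 57 consecutive days. Tumours measured by caliper, with volume = ½ × […]. Body weight was tracked over the same period.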

Data set [13] in a line: Toxicity in Balb/c nude mouse xenografted with human MOLT-4 cells assessed as changes in body weight at 10 mg/kg, po administered via gavage qd for 57 days. It counts as organism-based. Particulars: in vivo, 1368 h, dose 10 mg/kg/day, time 57 day. The essentials:
as §3

Data set [14] can be described thus: AUC (last) in Sprague-Dawley rat at 3 mg/kg, po measured for 24 hrs by LC-MS/MS analysis. Details: route oral, time 24 hrs, dose 3 mg/kg. It counts as ADME, organism-based. The conditions noted are these: in vivo. The essentials:
(§4)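 Sprague-Dawley rats dosed orally at 1 or 3 mg/kg, three animals per group. Blood sampled at 0.25, 0.5, 1, 2, 4, 8 and 24 h post-dose. Plasma separated by centrifugation, extracted and quantified by LC-MS/MS. PK parameters (Cmax, AUClast, Tmax, t1/2) derived by non-compartmental software.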

Data set [15] in a line: Cmax in Sprague-Dawley rat at 3 mg/kg, po measured for 24 hrs by LC-MS/MS analysis. It counts as ADME, organism-based. Details: route oral, time 24 hrs, dose 3 mg/kg. The conditions noted are these: in vivo. The essentials:
as §4

Data set [16] can be described thus: Tmax in Sprague-Dawley rat at 3 mg/kg, po measured for 24 hrs by LC-MS/MS analysis. It counts as ADME, organism-based. Particulars: in vivo. The method, boiled down: as §4
A short description of data set [17]: Half life in Sprague-Dawley rat at 3 mg/kg, po measured for 24 hrs by LC-MS/MS analysis. It counts as ADME, organism-based. The conditions noted are these: in vivo. The method, boiled down:
as §4

The nature of data set [18]: Cytotoxicity against human MRC5 cells assessed as inhibition of cell viability at 20 uM measured after 48 hrs by MTT assay. It counts as cell-based. Particulars: read-out: INH. The method, boiled down:
(§5)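 MTT assay in MRC-5 cells seeded at 2×10^6 cells/mL. Compound given in 1% FBS EMEM for 48 h at 37 °C in CO2. MTT solution then added for 3 h at 37 °C. Medium removed and formazan dissolved in DMSO.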

The test system of another data set is MRC5. Kind of data set: Cytotoxicity against human MRC5 cells assessed as inhibition of cell viability measured after 48 hrs by MTT assay. The format is cell-based. The conditions noted are these: MRC5, 48 h. The method, boiled down:
as §5

Data set [19] concerns the target T1, Phosphatidylinositol 4,5-bisphosphate 3-kinase catalytic subunit delta isoform (Homo sapiens). Kind of data set: Inhibition of PI3Kdelta in human SU-DHL-5 cells assessed as inhibition of AKT phosphorylation at Thr308 residue at 1 to 5 uM measured after 3 hrs by western blot assay. The format is cell-based. The conditions noted are these: dose 1-5 µM. The essentials:
as §1

Data set [20] shares this target. Kind of data set: Inhibition of PI3Kdelta in human MOLT-4 cells assessed as inhibition of AKT phosphorylation at Thr308 residue at 1 to 5 uM measured after 3 hrs by western blot assay. The format is cell-based. Particulars: dose 1-5 µM. The method, boiled down:
as §1

From ChEMBL document CHEMBL4834477, “Synthesis and biological evaluation of novel purinyl quinazolinone derivatives as PI3Kδ-specific inhibitors for the treatment of hematologic malignancies” (Bioorg Med Chem, 2021) come the findings set out here.

Calls of active or inactive are those of the source. The calls are words filed in the database; no cut-off is given here.

On to `CC[C@H](Nc1ncnc2[nH]cnc12)c1nc2cccc(F)c2c(=O)n1-c1ccccc1` [IDELALISIB], for which the viability at 10 µM in the data set with SU-DHL-5 is 41.3%. Further, the values for the viability at 20 µM with MOLT-4 [1], with SU-DHL10 [4] and in the data set with MOLT-4 [8] were 74.6%, 12.2% and 56.5%, respectively. Besides, the inhibition entry (in [2]; in data set [3]; with MOLT-4 [12]; in data set [19]; in [20]) was “Active” in each case. Moreover, the Activity was 55.7% in the data set on SU-DHL10 [5]; 30.4% in the data set on SU-DHL10 [6]; 1.7% in the data set on SU-DHL10 [7]; 19.2% in the data set with MOLT-4 [9]; 22% in the data set on MOLT-4 [10]; 2.34% in the data set on MOLT-4 [11]. In addition, in data set [13], the Activity entry is “Non-Toxic”. The molecule also had an AUC(0-t) at 24 h in data set [14] of 202 ng·h/mL. The molecule further yielded a Cmax in data set [15] of 53 ng/mL. Besides, in data set [16], the Tmax stood at 0.5 h. Moreover, the half-life in data set [17] is 2.7 h. Further, the cytotoxicity at 48 h, 20 µM in data set [18] is 18.4%. In addition, the IC50 in the data set on MRC5 is > 100 µM.
